From publication PMC10757425 (Toxicology, 2023)
Entries after “also recorded” stand apart in the source; their conditions may differ.

Columns and labels:
[1] = OH-PCB disposition in serum and tissues by GC-MS/MS; assay type: in vivo, Sprague-Dawley rats; conditions: for detection in serum, brain, liver, and lung / rank order of levels across serum and tissues: male rats, 28 days of 4-52 implant exposure
Procedure, shortened: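 Male Sprague-Dawley rats received a subcutaneous polymeric implant (1.3 ± 0.1 mg/g body weight) on the back at PND 28, loaded at 0, 1, 5 or 10% (w/w) test compound, for 28 days. Tissues (n=8/group) were homogenized in 2-propanol and liquid-liquid extracted, with surrogate-recovery and internal-standard correction. LOD came from sham tissues (mean + t0.01 × SD).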

Sprague-Dawley rats [2] = test: Elevated Plus Maze; assay type: in vivo
Sprague-Dawley rats [3] = test: Y-maze; assay type: in vivo
Sprague-Dawley rats [4] = test: Histopathology; assay type: in vivo; conditions: for prevalence of minimal liver inflammation (% of evaluated slides): sham 37.5%
Procedure, shortened: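 After 28 days of implant exposure, brain, accessory lobe of right lung and left lateral liver lobe were formalin-fixed and H&E stained (8 rats/group, 2 per cohort, random). A veterinary pathologist scored brain regions (prefrontal cortex, striatum, hippocampus, cerebellum) and lung and liver for inflammation (any immune cells), hemorrhage, edema, necrosis, apoptosis and morphology. Brain was also scored for gliosis; lung and liver for extramedullary hematopoiesis.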

Sprague-Dawley rats [5] = test: Hole Board Test; assay type: in vivo
Procedure, shortened: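 Implant-exposed rats (n=15/group) were tested blind on exposure days 24–28. Each rat was released centrally for 5 min. Distance and head dips (ears passing through a hole) were video-tracked. Analysis: one-way ANOVA with Fisher's LSD; mean ± SD.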

[6] = General toxicity assessment; assay type: in vivo, Sprague-Dawley rats
Procedure, shortened: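 Rats arrived at 21 days old and were acclimated 7 days. At PND 28, under isoflurane with 1 mg/kg s.c. meloxicam, they received s.c. implants with 0, 1, 5 or 10% w/w test compound (1.3 ± 0.1 mg/g bw), n=15/group. Surgical site and behaviour were checked daily for 5 days. At PND 56, blood was taken by cardiac puncture, rats were perfused with cold PBS and organs harvested.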

[7] = In vitro release from polymeric implants; conditions: after 28 days
[8] = In vivo exposure dosimetry: 4-52 remaining in retrieved subcutaneous implants; design: species or system Sprague-Dawley rats; conditions: for In vivo exposure: 4-52 remaining in the implant / In vivo exposure: 4-52 remaining in the implant (%): subcutaneous implant, 28 days, male rats
Procedure, shortened: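 Male rats carried s.c. implants (0, 1, 5 or 10% w/w; 1.3 ± 0.1 mg/g bw) from PND 28 for 28 days. Retrieved implants were dissolved in 10 mL DCM, diluted 3-fold and read by UV/Vis at 285 nm against a matrix-matched calibration curve. Internal dose was taken as total load minus remaining amount, assuming 100% bioavailability.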

Sprague-Dawley rats [9] = test: Open Field Test; assay type: in vivo; conditions: between the groups at any time epoch, two-way ANOVA
Procedure, shortened: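 Implant-exposed rats (n=15/group) were tested blind during exposure days 24–28. The opaque rectangular arena (~5000 cm2, 50 cm walls) was divided into central and outer zones. Each rat started in the center and explored freely for 30 min on two consecutive days. Overhead video tracking recorded distance travelled in 5-min epochs. Analysis: two-way ANOVA.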

rats = conditions: developmental exposure via the maternal diet, ref Boix et al., 2010; cited from earlier work
[10] = administered orally with corn oil; ref Rostami and Juhasz, 2011; cited from earlier work
[11] = 45-day study, female rats; ref Aqil et al., 2014; cited from earlier work
[12] = rats, dip-coated implants; ref Aqil et al. (2014); cited from earlier work

Oc1cc(Cl)c(-c2cc(Cl)c(O)cc2Cl)cc1Cl [4,4’-52, 4,4’-dihydroxy-2,2’,5,5’-tetrachlorobiphenyl]
detection in the brain ([1]; after 4-52 implant exposure): only found in the medium and high-dose groups
detection in the lung ([1]; after 4-52 implant exposure): detected
presence in the serum and liver ([1]; after 4-52 implant exposure): present in the serum and liver from all exposure groups
detection in serum, brain, liver, and lung [1]: detected
rank order of levels across serum and tissues [1]: serum > lung > liver > brain

Oc1cc(Cl)c(-c2cc(Cl)ccc2Cl)cc1Cl [4-52, 2,2’,5,5’-tetrachlorobiphenyl-4-ol]
levels in serum and tissues versus 4-52 dose ([1]; all compartments): increased with increasing 4-52 doses
detection in serum, brain, liver, and lung [1]: detected
rank order of levels across serum and tissues [1]: serum >> liver > lung > brain
Elevated Plus Maze time in the open arm (Sprague-Dawley rats [2]; high group, did not reach statistical significance, p = 0.076): marginally increased
Elevated Plus Maze time in the enclosed arm (Sprague-Dawley rats [2]; high-exposed group vs sham, post hoc Fisher’s LSD, p = 0.043): significantly decreased
Elevated Plus Maze distance traveled in the enclosed arm (Sprague-Dawley rats [2]; medium exposed group, post hoc Fisher’s LSD, p = 0.097): trend of reduction; also recorded: decreased
Y-maze percentage of spontaneous alternation (Sprague-Dawley rats [3]; all exposure groups, one-way ANOVA, p = 0.262): no significant changes; also recorded: did not affect
Y-maze total distance traveled (Sprague-Dawley rats [3]; all exposure groups, one-way ANOVA, p = 0.300): no significant changes
Y-maze number of total entries (Sprague-Dawley rats [3]; all exposure groups, one-way ANOVA, p = 0.342): no significant changes
Y-maze total distance traveled (Sprague-Dawley rats [3]; medium-exposed group vs sham, post hoc Fisher’s LSD, p = 0.067): trend to decrease; also recorded: trend of a decrease
Y-maze total number of entries (Sprague-Dawley rats [3]; medium-exposed group vs sham, post hoc Fisher’s LSD, p = 0.087): trend to decrease; also recorded: trend of a decrease
histopathological evaluation of brain and lung (Sprague-Dawley rats [4]; exposed or sham rats, 28 days): no overt treatment-specific lesions
prevalence of minimal liver inflammation (% of evaluated slides) (Sprague-Dawley rats [4]; high dose group): 75%
prevalence of minimal liver inflammation (% of evaluated slides) (Sprague-Dawley rats [4]; low dose group): 12.5%
prevalence of minimal liver inflammation (% of evaluated slides) (Sprague-Dawley rats [4]; medium dose group): 25%
Hole Board Test total distance traveled (Sprague-Dawley rats [5]; exposed vs sham groups, one-way ANOVA, p = 0.297): no significant differences
Hole Board Test number of head dipping (Sprague-Dawley rats [5]; exposed vs sham groups, one-way ANOVA, p = 0.433): no significant differences; also recorded: did not affect
Hole Board Test total distance traveled (Sprague-Dawley rats [5]; medium-exposed rats, post hoc Fisher’s LSD, p = 0.071): slightly reduced; also recorded: trend of a decrease
implantation site ([6]; end of 28-day study): no signs of adverse effects
adverse outcomes throughout the study ([6]; implants with 0, 1, 5 or 10% of 4-52, 28 days): No adverse outcomes
body weight gain ([6]; implants with 1, 5, 10% 4-52 vs sham, 28 days): No significant differences
other organ weights ([6]; subcutaneous 4-52 exposure, 28 days): no significant effects; also recorded: no other organ weights were affected
relative liver weight (% of body weight) ([6]; subcutaneous 4-52 exposure, 28 days, p < 0.001): decreased dose-dependently; also recorded: significant decrease
In vitro release: 4-52 remaining in the implant (%) ([7]; High group, 10% load): 5.2 ± 1.1%
In vitro release: 4-52 remaining in the implant (%) ([7]; Low group, 1% load): 3.4 ± 0.9%
In vitro release: 4-52 remaining in the implant (%) ([7]; Medium group, 5% load): 2.9 ± 1.8%
In vivo exposure: 4-52 remaining in the implant ([8]; High group, 10% load): 0.80 ± 0.40 mg
In vivo exposure: 4-52 remaining in the implant (%) ([8]; High group, 10% load): 6.9 ± 3.1%
In vivo exposure: 4-52 remaining in the implant ([8]; Low group, 1% load): 0.06 ± 0.02 mg
In vivo exposure: 4-52 remaining in the implant (%) ([8]; Low group, 1% load): 5.8 ± 2.3%
In vivo exposure: 4-52 remaining in the implant ([8]; Medium group, 5% load): 0.40 ± 0.20 mg
In vivo exposure: 4-52 remaining in the implant (%) ([8]; Medium group, 5% load): 6.3 ± 2.8%
4-52 left in the implants after in vivo exposure ([8]; after 28 days of exposure, range over loads): 5.8-6.9%
Open Field Test locomotor activity (travel distance) in 5 min epochs over 30 min (Sprague-Dawley rats [9]): no significant differences; also recorded: not altered

Clc1ccc(Cl)c(-c2cc(Cl)ccc2Cl)c1 [PCB 52, 2,2’,5,5’-Tetrachlorobiphenyl]
Y-maze performance (rats): did not affect
motor coordination (rats): impaired
oral bioavailability rate [10]: 52.9%

Clc1ccc(-c2cc(Cl)c(Cl)c(Cl)c2)cc1Cl [PCB 126]
released from polymeric implants in vivo [11]: 49%
liver weights compared to sham controls [12]: significantly increased

Clc1cc(Cl)c(-c2cc(Cl)c(Cl)cc2Cl)cc1Cl [PCB 153]
released from polymeric implants in vivo [11]: 73%
